# The source made the active and inactive calls. The calls are words filed in the database; no cut-off is given here.
# Assays:
# [1] = Inhibition of BRM/BRG1 mutant in human NCI-H1299 cells assessed as reduction in KRT80 gene expression after 24 hrs by luciferase reporter gene assay; type: cell-based; settings: NCI-H1299, 24 h
# How it was run: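 NCI-H1299 cells carry NanoLuc knocked into the endogenous KRT80 locus and are grown in RPMI-1640 with 10% FBS. Plated at 500 cells/well and left overnight, then dosed over 10 points in 3-fold dilutions from 10 µM.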
# [2] = biological target: T1, SWI/SNF-related matrix-associated actin-dependent regulator of chromatin subfamily A member 2 (Homo sapiens, UniProt P51531); test: Inhibition of recombinant His10-tagged ZZ-HCV3C-BRM ATPase-SnAC (636 to 1331 residues) (unknown origin) expressed in insect sf9 cells preincubated for 5 mins followed by pCMV-dR8.91 plasmid and ATP addition measured after 60 mins by ADP-Glo assay
# [3] = biological target: T2, SWI/SNF-related matrix-associated actin-dependent regulator of chromatin subfamily A member 4 (Homo sapiens, UniProt P51532); test: Inhibition of recombinant His6-tagged BRG1 ATPase-SnAC (658 to 1361 residues) (unknown origin) expressed in insect sf9 cells preincubated for 5 mins followed by pCMV-dR8.91 plasmid and ATP addition measured after 60 mins by ADP-Glo assay
# [4] = Thermodynamic solubility of the compound at 1 mg/ml pH 6.8 after 16 to 24 hrs by shake-flask method; type: physicochemical; settings: buffer, read-out: Therm_solubility
# [5] = Inhibition of BRM/BRG1 mutant-dependant cell proliferation in human SKMEL5 cells after 6 days by celltiter-glo luminescent cell viability assay; type: cell-based; settings: SK-MEL-5, 144 h
# SBC-5 = test: Antiproliferative activity against human SBC5 cells assessed as cell growth inhibition after 6 days by celltiter-glo luminescent cell viability assay; type: functional, cell-based; settings: SBC-5, 144 h
# [6] = biological target: T2, SWI/SNF-related matrix-associated actin-dependent regulator of chromatin subfamily A member 4; test: Binding affinity to BRG1 ATPase-SnAC domain (unknown origin) expressed in insect sf9 cells assessed as change in melting temperature at 500 uM by DSF-assay (reference value: 0 degreeC)
# Mus musculus [7] = test: In vivo inhibition of BRM/BRG1 mutant in human RERF-LC-A1 cells xenografted in athymic nude mouse assessed as reduction in KRT80 gene expression at 20 mg/kg, po after 7 hrs by real-time PCR method; type: functional
# How it was run: (§1)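 RERF-LC-AI tumor-bearing nude mice received oral compound daily, suspended in 0.5% methyl cellulose and 0.5% Tween 80 in water, at 7.5 or 20 mg/kg. Tumor KRT80 mRNA was measured at several post-dose time points, including 7 h and 16 h onward.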
# Mus musculus [8] = test: Time required for unbound plasma concentration to reach above in vitro unbound EC50 for reduction in BRM/BRG1 mutant-induced KRT80 gene expression in human RERF-LC-A1 cells in athymic nude mouse at 20 mg/kg, po administered daily for 3 weeks; type: ADME, organism-based; settings: in vivo, 504 h
# How it was run: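 Nude mice bearing RERF-LC-AI tumors were dosed orally once daily for 3 weeks at 20 mg/kg. The dose was a suspension in 0.5% methyl cellulose and 0.5% Tween 80 in water. Unbound plasma concentrations over time were compared with the cellular KRT80 EC50.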
# Mus musculus [9] = test: In vivo inhibition of BRM/BRG1 mutant in human RERF-LC-A1 cells xenografted in po dosed athymic nude mouse assessed as reduction in KRT80 gene expression after 7 to 24 hrs by real-time PCR method; type: functional, organism-based; how it was run: as §1
# RERF-LC-AI [10] = test: Anti-tumor activity in human RERF-LC-A1 cells xenografted in athymic nude mouse assessed as tumor growth inhibition at 7.5 mg/kg, po administered for 3 weeks measured twice per week during compound dosing relative to control; type: functional; settings: 504 h, read-out: TGI
# How it was run: (§2)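 Nude mice bearing RERF-LC-AI xenografts were dosed orally with a suspension in 0.5% methyl cellulose and 0.5% Tween 80 in water. Dosing was daily for 3 weeks at 7.5 or 20 mg/kg. Tumor growth and tolerability were followed during dosing.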
# RERF-LC-AI [11] = test: Anti-tumor activity in human RERF-LC-A1 cells xenografted in athymic nude mouse assessed as tumor growth at 30 mg/kg, po administered daily for 4 consecutive days followed by incubation for next 3 days in absence of compounds relative to control; type: functional
# [12] = Inhibition of BRM/BRG1 mutant in human RERF-LC-A1 cells assessed as reduction in KRT80 gene expression after 24 hrs by luciferase reporter gene assay; type: cell-based
# Mus musculus [13] = test: In vivo inhibition of […] in human RERF-LC-A1 cells xenografted in athymic nude mouse assessed as reduction in KRT80 mRNA expression at 20 mg/kg, po measured at 16 hrs post last dose of 3 weeks of daily dosing by RT-PCR analysis; type: functional, organism-based; how it was run: as §1
# Mus musculus [14] = test: Toxicity in athymic nude mouse xenografted with human RERF-LC-A1 cells up to 20 mg/kg, po administered for 3 weeks; type: organism-based; settings: in vivo, 504 h; how it was run: as §2
# RERF-LC-AI [15] = test: Anti-tumor activity in human RERF-LC-A1 cells xenografted in athymic nude mouse assessed as tumor growth inhibition at 20 mg/kg, po administered for 3 weeks measured twice per week during compound dosing relative to control; type: functional; settings: 504 h, read-out: TGI; how it was run: as §2
# Mus musculus [16] = test: In vivo inhibition of BRM/BRG1 mutant in human RERF-LC-A1 cells xenografted in athymic nude mouse assessed as reduction in KRT80 gene expression at 20 mg/kg, po after 16 to 24 hrs by real-time PCR method; type: functional, organism-based; how it was run: as §1
# [17] = biological target: T1, SWI/SNF-related matrix-associated actin-dependent regulator of chromatin subfamily A member 2; test: Binding affinity to N-terminal MBP-fused human BRM RecA domain (705 to 960 residues) expressed in Escherichia coli BL21 Star (DE3) by ITC method
# [18] = biological target: SWI/SNF-related matrix-associated actin-dependent regulator of chromatin subfamily A member 2 (Homo sapiens, UniProt P51531, E852Q); test: Binding affinity to N-terminal MBP-fused human BRM RecA domain E852Q mutant expressed in Escherichia coli BL21 Star (DE3) by ITC method
# [19] = biological target: T2, SWI/SNF-related matrix-associated actin-dependent regulator of chromatin subfamily A member 4; test: Binding affinity to His6-tagged BRG1 ATPase-SnAC (658 to 1361 residues) (unknown origin) expressed in insect sf9 cells by ITC method
# [20] = biological target: T1, SWI/SNF-related matrix-associated actin-dependent regulator of chromatin subfamily A member 2; test: Binding affinity to N-terminal avi-tagged BRM ATPase-SnAC domain (unknown origin) in presence of ADP by SPR assay
# How it was run: (§3)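 SPR at 10 °C: about 2000 RU of N-terminal Avi-tagged BRM ATPase-SnAC captured on a streptavidin chip, with a blank reference cell. Compound dose series injected 60 s at 100 µL/min with 120 s dissociation; data solvent-corrected, double-referenced and fit 1:1 for KD.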
# [21] = biological target: T1, SWI/SNF-related matrix-associated actin-dependent regulator of chromatin subfamily A member 2; test: Inhibition of full length BRM ATPase (1 to 1572 residues) (unknown origin) expressed in insect sf9 cells preincubated for 5 mins followed by pCMV-dR8.91 plasmid and ATP addition measured after 60 mins by ADP-Glo assay
# How it was run: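 Full-length BRM (1-1572), purified from Sf9 cells by Ni or anti-FLAG affinity, then anion exchange and size exclusion. Reaction run 60 min at room temperature; ADP-Glo luminescence read-out; IC50 from duplicate means.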
# [22] = biological target: T1, SWI/SNF-related matrix-associated actin-dependent regulator of chromatin subfamily A member 2; test: Binding affinity to N-terminal avi-tagged BRM ATPase-SnAC domain (unknown origin) in absence of ADP by SPR assay; how it was run: as §3
# [23] = biological target: T2, SWI/SNF-related matrix-associated actin-dependent regulator of chromatin subfamily A member 4; test: Binding affinity to BRG1 ATPase-SnAC domain (unknown origin) expressed in insect sf9 cells assessed as change in melting temperature at 100 uM by DSF-assay (reference value: 0 degreeC)
# [24] = Thermodynamic solubility of the compound at 1 mg/ml pH 1 after 16 to 24 hrs by shake-flask method; type: physicochemical; settings: buffer, read-out: Therm_solubility
# [25] = biological target: T2, SWI/SNF-related matrix-associated actin-dependent regulator of chromatin subfamily A member 4; test: Binding affinity to BRG1 ATPase-SnAC domain (unknown origin) expressed in insect sf9 cells assessed as change in melting temperature at 100 uM in presence of ADP by DSF-assay (reference value: 0 degreeC)
# [26] = biological target: T1, SWI/SNF-related matrix-associated actin-dependent regulator of chromatin subfamily A member 2; test: Inhibition of recombinant His10-tagged ZZ-HCV3C-BRM ATPase-SnAC (636 to 1331 residues) (unknown origin) expressed in insect sf9 cells preincubated for 5 mins followed by pCMV-dR8.91 and 10 times ATP addition measured after 60 mins by ADP-Glo assay
# How it was run: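 BRM residues 636-1331 (tag removed by HCV3C cleavage), 5 nM final, preincubated with compound for 5 min at room temperature. Reaction started with ATP at 10x Km plus 2 nM pCMV-dR8.91 plasmid, run 60 min. ADP-Glo luminescence read; IC50 by nonlinear regression of duplicate averages.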
# T1 sequence (P51531 whole entry, the tested form may be a part): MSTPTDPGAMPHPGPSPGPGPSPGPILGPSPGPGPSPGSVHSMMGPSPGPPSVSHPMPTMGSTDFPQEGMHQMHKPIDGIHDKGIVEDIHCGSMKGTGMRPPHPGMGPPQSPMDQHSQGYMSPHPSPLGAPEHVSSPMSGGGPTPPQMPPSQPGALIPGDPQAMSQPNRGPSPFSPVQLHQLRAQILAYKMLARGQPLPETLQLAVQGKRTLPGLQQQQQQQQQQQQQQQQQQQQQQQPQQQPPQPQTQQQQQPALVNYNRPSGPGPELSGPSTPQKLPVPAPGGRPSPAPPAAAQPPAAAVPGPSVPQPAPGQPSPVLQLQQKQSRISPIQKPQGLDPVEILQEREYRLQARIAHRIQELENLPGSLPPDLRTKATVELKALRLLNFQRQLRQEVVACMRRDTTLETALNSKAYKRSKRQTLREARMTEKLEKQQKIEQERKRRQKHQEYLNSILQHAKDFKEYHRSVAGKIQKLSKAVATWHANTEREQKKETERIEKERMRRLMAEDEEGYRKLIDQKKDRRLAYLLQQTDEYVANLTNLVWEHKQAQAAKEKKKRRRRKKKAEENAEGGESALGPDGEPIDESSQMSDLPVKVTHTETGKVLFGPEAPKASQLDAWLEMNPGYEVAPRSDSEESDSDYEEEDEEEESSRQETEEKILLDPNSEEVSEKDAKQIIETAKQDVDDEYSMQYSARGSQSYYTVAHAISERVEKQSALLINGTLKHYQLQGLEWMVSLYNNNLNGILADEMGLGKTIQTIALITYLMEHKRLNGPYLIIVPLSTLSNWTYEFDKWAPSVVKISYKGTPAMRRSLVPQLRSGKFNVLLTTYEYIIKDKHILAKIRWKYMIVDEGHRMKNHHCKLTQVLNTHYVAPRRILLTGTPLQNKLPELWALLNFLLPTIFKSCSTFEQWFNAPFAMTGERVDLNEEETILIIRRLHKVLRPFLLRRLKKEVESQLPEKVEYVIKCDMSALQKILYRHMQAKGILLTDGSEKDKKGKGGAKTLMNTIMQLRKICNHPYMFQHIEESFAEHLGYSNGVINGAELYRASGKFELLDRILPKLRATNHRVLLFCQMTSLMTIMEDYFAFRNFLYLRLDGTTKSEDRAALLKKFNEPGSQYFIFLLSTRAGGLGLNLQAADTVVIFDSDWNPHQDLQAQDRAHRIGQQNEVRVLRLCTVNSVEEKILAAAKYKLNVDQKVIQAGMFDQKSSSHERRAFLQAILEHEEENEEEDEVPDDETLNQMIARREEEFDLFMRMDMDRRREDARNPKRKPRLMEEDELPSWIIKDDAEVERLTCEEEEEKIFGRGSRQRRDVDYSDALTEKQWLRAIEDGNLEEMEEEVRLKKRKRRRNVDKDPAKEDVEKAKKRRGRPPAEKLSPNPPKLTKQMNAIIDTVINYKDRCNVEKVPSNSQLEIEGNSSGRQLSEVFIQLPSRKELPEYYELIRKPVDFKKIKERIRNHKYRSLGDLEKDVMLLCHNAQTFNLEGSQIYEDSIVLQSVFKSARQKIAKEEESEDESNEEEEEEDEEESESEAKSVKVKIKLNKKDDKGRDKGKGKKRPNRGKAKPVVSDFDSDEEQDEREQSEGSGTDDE
# T2 sequence (P51532 whole entry, the tested form may be a part): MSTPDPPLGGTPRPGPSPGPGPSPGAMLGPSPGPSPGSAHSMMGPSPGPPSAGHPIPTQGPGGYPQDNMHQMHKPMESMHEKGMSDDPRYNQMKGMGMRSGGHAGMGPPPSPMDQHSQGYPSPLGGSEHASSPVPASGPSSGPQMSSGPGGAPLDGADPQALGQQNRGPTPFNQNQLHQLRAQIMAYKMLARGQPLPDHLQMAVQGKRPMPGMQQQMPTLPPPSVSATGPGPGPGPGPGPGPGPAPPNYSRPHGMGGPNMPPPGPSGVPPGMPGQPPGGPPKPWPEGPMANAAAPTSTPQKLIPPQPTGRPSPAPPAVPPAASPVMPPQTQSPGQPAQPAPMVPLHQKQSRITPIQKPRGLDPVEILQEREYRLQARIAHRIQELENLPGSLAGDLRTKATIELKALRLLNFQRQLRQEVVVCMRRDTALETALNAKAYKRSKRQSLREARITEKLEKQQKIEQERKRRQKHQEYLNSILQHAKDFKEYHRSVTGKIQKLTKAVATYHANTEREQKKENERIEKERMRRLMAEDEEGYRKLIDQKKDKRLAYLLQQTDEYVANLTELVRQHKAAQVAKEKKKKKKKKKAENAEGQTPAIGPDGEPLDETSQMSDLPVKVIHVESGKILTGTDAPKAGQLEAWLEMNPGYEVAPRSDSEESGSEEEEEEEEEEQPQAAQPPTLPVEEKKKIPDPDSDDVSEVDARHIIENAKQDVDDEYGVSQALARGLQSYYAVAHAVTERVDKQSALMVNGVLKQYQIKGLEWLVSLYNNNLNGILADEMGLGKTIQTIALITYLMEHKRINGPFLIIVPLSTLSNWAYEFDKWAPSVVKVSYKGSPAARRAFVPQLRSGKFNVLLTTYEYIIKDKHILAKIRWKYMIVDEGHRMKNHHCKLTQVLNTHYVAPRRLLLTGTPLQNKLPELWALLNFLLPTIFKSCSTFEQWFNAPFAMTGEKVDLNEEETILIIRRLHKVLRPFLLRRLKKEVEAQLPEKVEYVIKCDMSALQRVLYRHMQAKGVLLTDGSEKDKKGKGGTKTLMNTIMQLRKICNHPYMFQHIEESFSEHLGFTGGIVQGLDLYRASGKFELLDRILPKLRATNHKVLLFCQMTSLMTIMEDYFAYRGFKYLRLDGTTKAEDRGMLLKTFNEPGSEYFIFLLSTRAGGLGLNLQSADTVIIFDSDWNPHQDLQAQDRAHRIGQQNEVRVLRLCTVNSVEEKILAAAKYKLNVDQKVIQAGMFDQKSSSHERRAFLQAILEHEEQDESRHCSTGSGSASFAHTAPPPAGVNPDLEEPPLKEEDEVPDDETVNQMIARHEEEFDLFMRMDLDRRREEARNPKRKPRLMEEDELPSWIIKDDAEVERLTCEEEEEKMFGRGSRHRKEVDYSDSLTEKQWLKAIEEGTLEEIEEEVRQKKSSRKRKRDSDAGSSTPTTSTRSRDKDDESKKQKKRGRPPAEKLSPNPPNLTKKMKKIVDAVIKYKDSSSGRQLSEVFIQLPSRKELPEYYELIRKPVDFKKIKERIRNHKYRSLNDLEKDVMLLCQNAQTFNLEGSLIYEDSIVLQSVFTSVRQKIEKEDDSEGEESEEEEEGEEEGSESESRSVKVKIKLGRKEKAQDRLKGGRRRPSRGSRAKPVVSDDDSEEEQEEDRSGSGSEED
# Chain of SWI/SNF-related matrix-associated actin-dependent regulator of chromatin subfamily A member 2 (Homo sapiens, UniProt P51531, E852Q) (P51531 whole entry E852Q, the tested form may be a part): as the sequence (P51531 whole entry, the tested form may be a part) above, with E852Q counted along it
Compound,EC50 [1],IC50 [2],IC50 [3],EC50 [5],EC50 (SBC-5),other results
Nc1cnc(Cl)cc1NC(=O)Nc1cc(C(F)F)ns1,26 nM,< 5 nM,< 5 nM,13 nM,> 10000 nM,solubility thermodynamic [4]: 40 µM
Nc1ncnc2c1ncn2[C@@H]1O[C@H](COP(=O)(O)OP(=O)(O)O)[C@@H](O)[C@H]1O,–,–,–,–,–,ΔTm [6]: 3.1 °C
O=C(Nc1ccnc(Cl)c1)Nc1ccnc(C(F)(F)F)c1,–,60 nM,30 nM,–,–,–
Cc1c[nH]c(NC(=O)Nc2ccnc(Cl)c2)n1,–,> 50000 nM,–,–,–,–
O=C(Nc1cc(C(F)F)ns1)Nc1cc(F)ncc1CO,10 nM,< 5 nM,< 5 nM,4 nM,> 10000 nM,inhibition in vivo at 20 mg/kg (Mus musculus [7]): ≤ 90%; Time (Mus musculus [8]): 12 h; inhibition (Mus musculus [9]): Dose-dependent effect; inhibition in vivo at 7.5 mg/kg (RERF-LC-AI [10]): 21%; T/C (RERF-LC-AI [11]): 30%; EC50 [12]: 10 nM; solubility thermodynamic [4]: 34 µM; inhibition (Mus musculus [13]): Dose-dependent effect; Activity (Mus musculus [14]): Non-Toxic; inhibition in vivo at 20 mg/kg (RERF-LC-AI [15]): 55%; inhibition (Mus musculus [16]): inactive
O=C(Nc1ccnc(Cl)c1)Nc1cc(C(F)F)ns1,360 nM,–,–,31 nM,6300 nM,Kd [17]: 13 nM; Kd [18]: > 10000 nM
O=C(Nc1ccnc(Cl)c1)Nc1ccnc(C(F)F)c1,–,110 nM,–,–,–,–
Cc1cc(NC(=O)Nc2ccnc(Cl)c2)sn1,> 10000 nM,–,–,650 nM,> 10000 nM,–
Cc1cc(NC(=O)Nc2ccnc(Cl)c2)ccn1,–,200 nM,150 nM,–,–,–
Nc1cnc(F)cc1NC(=O)Nc1cc(C(F)F)ns1,10 nM,< 5 nM,< 5 nM,5 nM,> 10000 nM,solubility thermodynamic [4]: 92 µM
O=C(Nc1ccnc(Cl)c1)Nc1cc(C(F)(F)F)ns1,930 nM,–,–,130 nM,> 10000 nM,–
O=C(Nc1ccnc(Cl)c1)Nc1ccccn1,–,3800 nM,1700 nM,–,–,–
O=C(Nc1cc(C(F)F)ns1)Nc1cc(Cl)ncc1CO,42 nM,< 5 nM,< 5 nM,13 nM,> 10000 nM,–
O=C(Nc1ccncc1)Nc1ccnc(Cl)c1,–,1100 nM,770 nM,–,–,Kd [19]: 280 nM; Kd [20]: 450 nM; IC50 [21]: 8100 nM; Activity [22]: Dose-dependent effect; Kd [22]: 87 nM; ΔTm [23]: 3.8 °C; solubility thermodynamic [4]: 330 µM; solubility thermodynamic [24]: 3100 µM; ΔTm [25]: 5.8 °C; inhibition [26]: Active
Cc1csc(NC(=O)Nc2ccnc(Cl)c2)n1,–,970 nM,570 nM,–,–,–

# — ChEMBL document CHEMBL4270662, “Discovery of Orally Active Inhibitors of Brahma Homolog (BRM)/SMARCA2 ATPase Activity for the Treatment of Brahma Related Gene 1 (BRG1)/SMARCA4-Mutant Cancers” (J Med Chem, 2018)
